Assay outcomes from PubChem.
Sampled rows, rich in hits. Any-hit rate of the full collection: about 4.1%.
Efflux pump inh: blocks antifungal efflux pumps in multiplex yeast assay | inhibition, % at 10 µM | 330,000 compounds, 0.44% hits | S. cerevisiae Candida pump triplex, Nile Red efflux;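 active = plate passing quality check with inhibition over a set limit, or well fluorescence over plate mean plus 4 SD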;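 also: Nile Red retained in pooled yeast measured as flow cytometry median fluorescence; 0% = buffer negative control and 100% = Enniatin B positive control; higher means more Nile Red kept so more efflux inhibition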
H9c2 TAG inh: inhibitors of triacylglycerol accumulation; H9c2 cells, Nile Red lipid (TAG) fluorescence; cells loaded with 200 µM oleic acid; inhibition, % at 12.5 µM; 230,000 compounds, 0.66% hits; AID 651582;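 active = pattern-corrected inhibition of lipid staining of at least 50% with the nuclear-stain viability signal not falling by more than 50%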;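 also: 0% = DMSO wells and 100% = triacsin C control wells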
AHR activator: human AHR activation; P35869; AHR-responsive luciferase reporter cells, luminescence; activation, % at 5 µM; 320,000 compounds, 2.5% hits; in the data active = activation above about 47%;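 also: 0% = vehicle wells and 100% = reference agonist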
Target sequence (P35869 whole entry, looked up): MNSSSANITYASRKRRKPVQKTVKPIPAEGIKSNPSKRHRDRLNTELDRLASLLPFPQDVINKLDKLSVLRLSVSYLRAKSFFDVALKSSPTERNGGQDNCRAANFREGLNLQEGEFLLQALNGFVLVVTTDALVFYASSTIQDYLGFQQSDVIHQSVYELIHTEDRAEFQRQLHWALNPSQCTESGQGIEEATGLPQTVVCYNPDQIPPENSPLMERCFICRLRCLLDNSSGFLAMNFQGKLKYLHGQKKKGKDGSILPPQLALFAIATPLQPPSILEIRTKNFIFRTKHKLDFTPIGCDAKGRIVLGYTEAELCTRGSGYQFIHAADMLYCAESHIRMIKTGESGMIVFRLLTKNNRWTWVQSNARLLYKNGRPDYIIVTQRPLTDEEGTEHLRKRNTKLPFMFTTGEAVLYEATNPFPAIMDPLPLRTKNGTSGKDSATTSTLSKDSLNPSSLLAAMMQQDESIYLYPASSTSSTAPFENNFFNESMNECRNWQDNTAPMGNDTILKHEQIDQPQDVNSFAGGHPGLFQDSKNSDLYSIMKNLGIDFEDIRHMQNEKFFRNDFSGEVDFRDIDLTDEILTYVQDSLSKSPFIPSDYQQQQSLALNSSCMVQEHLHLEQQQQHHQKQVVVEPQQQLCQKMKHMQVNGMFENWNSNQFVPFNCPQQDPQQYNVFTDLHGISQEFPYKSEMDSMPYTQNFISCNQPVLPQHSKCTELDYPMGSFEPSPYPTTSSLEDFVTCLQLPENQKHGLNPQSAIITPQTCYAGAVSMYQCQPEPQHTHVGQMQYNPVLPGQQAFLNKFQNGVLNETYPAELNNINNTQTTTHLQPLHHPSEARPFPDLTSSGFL
SMARCA2 activ: activators of SMARCA2 function; MG213 cells, MMTV-luciferase reporter, dexamethasone, overnight; activation, % at 9.1 µM; 370,000 compounds, 1% hits; in the data active = activation above about 7.8%;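 also: 0% = vehicle wells and 100% = reference activator wells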
TbMetRS inhib: blocks T. brucei methionyl-tRNA synthetase activity. purified T. brucei MetRS, ATP depletion, Kinase-Glo luminescence. inhibition, % at 11.9 µM. 360,000 compounds, 0.4% hits;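 active = inhibition above a per-plate cutoff of the control wells' mean inhibition plus 3 SD, cut at about 5.5% in these data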;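 also: 0% = DMSO wells median and 100% = median of wells with control inhibitor compound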
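Dosing: 11.9 µM compound single dose, 0.9% DMSO; Assay system: purified T. brucei MetRS enzyme; Measured by: Kinase-Glo luciferase luminescence reporting remaining unconsumed ATP; Schedule: 15 min plus 2 h at 25 °C.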
The depositor's hits bear a star; / = no result given.

SMILES	Efflux pump inh	H9c2 TAG inh	AHR activator	SMARCA2 activ	TbMetRS inhib
O=C(/C=C/c1ccc2c(c1)OCO2)c1cccnc1	0	/	7	-2	-1
Nc1nc(Nc2cccc3ccccc23)nc(C2CCCC2=O)n1 (centres undefined)	0	/	8	-4	/
O=C(N/N=C/c1cc(Br)ccc1O)c1ccncc1	0	56*	27	-4	0
CCOC(=O)N1CCN(C(=O)C[C@H]2C[C@@]3(C(=O)OC)C(=C[C@H](C(C)(C)C)O[C@@H]3C)N(CCc3ccc(OC)c(OC)c3)C2=O)CC1	/	/	/	-2	/
O=C(Cn1cnc([N+](=O)[O-])c1)Nc1cc(Oc2ccc(Cl)cc2Cl)cc([N+](=O)[O-])c1	0	/	0	-2	78*
COc1cc(/C=N/NS(=O)(=O)c2ccc3ccccc3c2)ccc1OCCN1CCOCC1	0	/	-3	10*	-1
COc1ccc2sc3ccccc3c(=O)c2c1	0	8	9	2	-1
C[C@@H]1ON(C)[C@H]2C[C@H]3c4[nH]c5c(-c6ccc(F)cc6)cccc5c4CCN3C(=O)[C@@H]12	/	/	/	0	/
CC(C)c1ccc2oc(-c3cc(N)ccc3O)nc2c1	0	/	70*	-4	-1
c1ccc2c(-c3csc(-c4ccncc4)n3)c[nH]c2c1	0	110	58*	1	0
C[C@@H]1CN([C@H](C)CO)C(=O)c2cc(NC(=O)Nc3ccc(F)cc3)ccc2O[C@@H](C)CCCCO[C@@H]1CN(C)C(=O)CCCN(C)C	/	/	/	-1	/
CC(C)N(Cc1cn(Cc2ccccc2)nn1)S(=O)(=O)c1ccccc1Br	/	/	/	-3	/
Cc1ccc(-c2cc(C(=O)NN=Cc3ccc(N(C)C)cc3)[nH]n2)cc1C	/	/	/	4	/
Oc1sc(C=Nc2ccccc2)c2ccccc12	0	7	50*	4	1
O=C(Nc1ccc2c(c1)OCO2)N1CCN(c2ccccc2)CC1	0	/	13	1	0
Cc1ccc(-c2nc(-c3ccccc3)no2)cc1	0	-2	-10	7.8*	-1
Cc1ccc2nc(SCc3ccc([N+](=O)[O-])cc3)[nH]c2c1	0	/	7	-2	19*
CCCCCCC(=O)Nc1nc(C)c(-c2csc(Nc3cc(OC)ccc3OC)n2)s1	0	43	67*	0	0
CCOc1ccc2[nH]cc(S(=O)(=O)c3ccc(F)cc3)c(=O)c2c1	0	-15	5	-2	1
COc1ccc(C2=Nn3c([n+](C)c4ccccc43)SC2)cc1	0	6	59*	-5	0
Cc1ccc(C2CCC3(CCC(=O)N3CCOC(=O)Nc3ccc(Br)cc3)CC2)cc1 (centres undefined)	/	/	/	-5	/
CO/N=C/C(=N\Nc1ccc(C)cc1)C(=O)c1ccc(OC)cc1	0	60*	1	0	-1
C/C(=C\C(=O)c1ccc(C)o1)Nc1ccc2c(c1)OCO2	0	/	14	1	-1
Nc1nc2c(ncn2[C@@H]2O[C@H](C(=O)NCCCc3ccccc3)[C@@H](O)[C@H]2O)c(=O)[nH]1	/	/	/	-3	/
COc1cc(C(=O)NC(=S)Nc2nccs2)cc(OC)c1OC	0	-7	79*	0	0
SMILES	Efflux pump inh	H9c2 TAG inh	AHR activator	SMARCA2 activ	TbMetRS inhib
CC1CCN(C(=O)C2CCCN(C(=O)c3ccc4c(c3)NC(=O)CS4)C2)CC1 (centres undefined)	/	/	/	5	/
CN(C)/N=C/c1ccc(/C=N/NC(N)=S)o1	0	10	13	2	0
COc1ccc(NC(=O)CSc2nnc(-c3n[nH]c4c3CCC4)n2N)cc1	/	/	/	-6	/
CC(COc1ccc(Br)cc1)CN1CCC(C(O)(c2ccccc2)c2ccccc2)CC1 (centres undefined)	/	/	/	-5	/
C=CCNC(=O)c1ccccc1NC(=O)Nc1ccccc1	0	/	10	7.8*	-1
CC(=O)c1cccc(NC(=O)c2ccc(N(C)S(=O)(=O)c3ccc(C)cc3)cc2)c1	0	6	48*	-1	0
COc1c(O)ccc(/C=C(\C#N)c2nc3ccccc3[nH]2)c1[N+](=O)[O-]	0	/	50*	2	1
COC(=O)C[C@H]1CC[C@H]2[C@@H](COc3ccc(NC(=O)Nc4ccccc4)cc3C(=O)N2C)O1	/	/	/	1	/
COC(=O)[C@H](C(C)C)N(Cc1cn(CC2CCCCC2)nn1)S(=O)(=O)c1ccc(F)cc1Br	/	/	/	0	/
CS(=O)(=O)c1nc(-c2ccc(Br)cc2)cc(-c2ccccc2)c1C#N	0	79*	2	2	-1
COc1cc(N=Nc2cccc(S(N)(=O)=O)c2)c2ccccc2c1N	0	/	57*	3	-1
C=CCn1cccc(C(=O)Nc2ccc(N(C)C)cc2)c1=O	0	/	15	2	0
Clc1ccc2c(N/N=C/c3ccc(Br)cc3)ccnc2c1	0	21	23	0	0
N#Cc1cc2c(nc1SCc1ccccc1)CCC2	0	-2	-2	-2	-1
CCNC(=O)Cc1c(OC)ccc2cc(Br)ccc12	0	-7	5	-2	0
CCn1c(C)csc1=NC(=O)c1ccccc1	0	1	61*	3	-1
CC(C)(C)c1ccc(OCCCN2CCC(C(O)(c3ccccc3)c3ccccc3)CC2)cc1	/	/	/	1	/
CCOC(=O)c1[nH]c2cc3c(cc2c1NC(=O)CN1CC(C)CC(C)C1)OCO3 (centres undefined)	0	42	56*	2	-1
O=C(Nc1nc2ccccc2[nH]1)c1cccc(Br)c1	0	/	57*	5	1
CC(=O)O/N=C(/c1nonc1N)N1CCN(c2ccc([N+](=O)[O-])cc2Cl)CC1	0	/	1	-3	0
Cc1c(N=C2Nc3cccc4cccc2c34)c(=O)n(-c2ccccc2)n1C	0	9	90*	-3	0
CCCCCCCCN1C(=O)[C@@H](CC(=O)NCC23CC4CC(CC(C4)C2)C3)C[C@@]2(C(=O)OC)C1=C[C@H](COCc1ccccc1)O[C@@H]2C	/	/	/	-1	/
COc1ccc(/C(C)=N/NC(=S)NCc2ccco2)cc1	0	/	63*	-4	0
COc1ccc(C(=O)N=c2sc3ccccc3n2C)cc1OC	0	-4	12	4	-1
Cc1cc(C)nc(/N=C(\N)Nc2ccc3c(c2)OCCO3)n1	1	11	72*	-1	-1
SMILES	Efflux pump inh	H9c2 TAG inh	AHR activator	SMARCA2 activ	TbMetRS inhib
Cc1cc(C)cc(OCC(C)CN2CCC(C(O)(c3ccccc3)c3ccccc3)CC2)c1 (centres undefined)	/	/	/	-5	/
Oc1ccc(/C=N/n2c3ccccc3c3ccccc32)cc1	0	/	55*	-1	0
O=S1(=O)CCOCC(CO)N1Cc1cccc(Br)c1 (centres undefined)	/	/	/	-1	/
O=C(Nc1ccc(S(=O)(=O)NCc2ccccc2)cc1)Nc1ccc2c(c1)OCO2	0	/	52*	/	1
Cc1ccc2c(c1)/C(=C/c1ccccc1C)C(=O)N2	0	/	57*	-3	-2
COc1ccc(-c2noc(-c3ccccc3F)n2)cc1	0	-10	48*	2	0
O=C1c2cccc(Sc3ccccc3)c2C(=O)c2c(Sc3ccccc3)cccc21	0	78*	-4	-2	-1
Cn1c(O)c(/C=C2\C=NN=C2c2ccccc2)sc1=S	0	13	75*	-2	0
Cc1cc(C(O)c2ncc(-c3ccccc3Cl)[nH]2)ccc1F (centres undefined)	/	-21	/	5	0
COCCNc1nc(-c2ccccc2CO)c2sc(-c3ccccc3)cc2n1	/	50*	/	/	0
